Data on 1 compound can be found in ChEMBL document CHEMBL4765336, “Discovery of coumarin derivatives as potent and selective cyclin-dependent kinase 9 (CDK9) inhibitors with high antitumour activity” (Eur J Med Chem, 2020).

The target in series [1] is CDK6/cyclin D3 (Homo sapiens, UniProt Q00534). The series can be described thus: Inhibition of CDK6/Cyclin D3 (unknown origin) preincubated for 20 mins followed by ATP addition and measured after 120 mins in presence of [33P-gamma] ATP by hotspot kinase assay. It is filed as protein-complex assay. The gist of the method:
(§1)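 Radiometric filter-binding assay: kinase and substrate in 20 mM Hepes pH 7.5, 10 mM MgCl2, 1 mM EGTA, 0.02% Brij35, 0.02 mg/mL BSA, 0.1 mM Na3VO4, 2 mM DTT, 1% DMSO. Compound (top 1/10/27 μM, 3-fold serial dilutions) preincubated 20 min at 25 °C. ATP plus [γ-33P]ATP added to 10 μM final, reacted 120 min at 25 °C. IC50 from curve fit, duplicate mean.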

For series [2], the system named is A-375. The series can be described thus: Antiproliferative activity against human A-375 cells assessed as inhibition of cell growth incubated for 72 hrs by Celltiter-Glo luminescent assay. It is filed as functional, cell-based. Conditions: A-375, 72 h. The method in brief: (§2)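 Cells seeded in growth medium and held overnight at 37 °C; medium-only wells served as background. DMSO stocks were diluted in medium to 3× final and added; cells incubated 72 h at 37 °C, 5% CO2. Viability read by CellTiter-Glo luminescence after 60 min at room temperature. IC50 from curve fit, mean of duplicate.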
(Cellular ATP, detected with luciferase, serves as a proxy for viable cell number.)

Series [3] addresses Cyclin-dependent kinase 2/cyclin E1 (Homo sapiens, UniProt P24941). The series is described as follows: Inhibition of CDK2/Cyclin E (unknown origin) preincubated for 20 mins followed by ATP addition and measured after 120 mins in presence of [33P-gamma] ATP by hotspot kinase assay. The series is classed as protein-complex assay. The gist of the method:
as §1

The target in series [4] is Voltage-gated inwardly rectifying potassium channel KCNH2 (Homo sapiens, UniProt Q12809). The series can be described thus: Inhibition of fluorescently labeled tracer binding to human ERG by competitive binding assay. The method in brief: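 Fluorescent tracer competition assay against a membrane preparation containing hERG.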
Sequence of Voltage-gated inwardly rectifying potassium channel KCNH2 (Q12809 whole entry): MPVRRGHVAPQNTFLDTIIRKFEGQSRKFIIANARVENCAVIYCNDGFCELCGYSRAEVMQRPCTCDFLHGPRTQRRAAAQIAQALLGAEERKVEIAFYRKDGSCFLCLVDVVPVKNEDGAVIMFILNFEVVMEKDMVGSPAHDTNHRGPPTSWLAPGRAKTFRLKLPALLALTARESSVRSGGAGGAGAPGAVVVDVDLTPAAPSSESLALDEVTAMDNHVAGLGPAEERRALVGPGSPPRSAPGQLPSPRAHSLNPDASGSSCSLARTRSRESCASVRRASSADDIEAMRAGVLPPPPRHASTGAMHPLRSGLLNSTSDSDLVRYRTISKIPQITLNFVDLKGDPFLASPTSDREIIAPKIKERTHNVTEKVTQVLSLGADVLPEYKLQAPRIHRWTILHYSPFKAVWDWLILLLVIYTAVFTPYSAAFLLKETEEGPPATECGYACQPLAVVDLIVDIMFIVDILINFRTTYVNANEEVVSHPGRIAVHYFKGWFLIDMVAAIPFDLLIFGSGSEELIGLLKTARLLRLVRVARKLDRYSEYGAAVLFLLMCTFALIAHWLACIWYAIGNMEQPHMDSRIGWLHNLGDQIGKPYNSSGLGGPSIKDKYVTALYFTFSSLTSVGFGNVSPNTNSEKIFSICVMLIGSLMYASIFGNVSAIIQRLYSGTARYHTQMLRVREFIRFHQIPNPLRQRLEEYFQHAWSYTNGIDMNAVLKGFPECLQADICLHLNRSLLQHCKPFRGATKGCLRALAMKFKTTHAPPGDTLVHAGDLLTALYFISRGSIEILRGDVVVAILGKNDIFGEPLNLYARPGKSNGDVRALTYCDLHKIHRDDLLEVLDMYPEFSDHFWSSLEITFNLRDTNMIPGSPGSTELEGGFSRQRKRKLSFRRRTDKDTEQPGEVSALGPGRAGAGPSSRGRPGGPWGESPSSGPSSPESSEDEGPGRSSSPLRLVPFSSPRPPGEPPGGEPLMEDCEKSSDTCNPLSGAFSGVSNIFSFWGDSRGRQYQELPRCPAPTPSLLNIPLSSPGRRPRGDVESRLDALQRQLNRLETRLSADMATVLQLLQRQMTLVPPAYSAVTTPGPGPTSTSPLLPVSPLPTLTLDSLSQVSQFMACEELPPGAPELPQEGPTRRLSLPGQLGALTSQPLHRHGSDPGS
The nature of series [5]: Tmax in ICR mouse at 30 mg/kg, po measured up to 24 hrs by LC-MS/MS analysis. The series is classed as ADME, organism-based. Conditions: in vivo. The gist of the method: (§3)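 Male ICR mice (25.1–28.8 g, n=9), fasted overnight (12 h), single oral gavage 30 mg/kg as 3 mg/mL in 0.5% CMC-Na with 0.2% Tween 80. Venous blood drawn into EDTA-K2 at 0, 0.25, 0.5, 1, 2, 4, 8, 24 h. Plasma protein-precipitated with ACN and run on LC-MS/MS (C18, formic acid/ACN). Noncompartmental parameters taken from composite mean concentration-time data.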

A short description of series [6]: Metabolic stability in rat liver microsomes assessed as half life at 1 uM incubated up to 60 mins in presence of NADPH by LC-MS/MS analysis. The series is classed as ADME, Microsome. The gist of the method: (§4)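 Liver microsomes (0.5 mg/mL) incubated at 37 °C with compound at 1.0 μM final, 3 mM MgCl2 and 1 mM NADPH in 100 mM PBS pH 7.4. Samples taken at 0, 5, 15, 30, 60 min; remaining parent measured by LC-MS/MS. k = −slope, T1/2 = 0.693/k, CLint = k/microsomal protein concentration. Midazolam served as control.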
For orientation: Microsomes from liver hold many membrane-bound enzymes, among them those of drug oxidation.

The nature of series [7]: Cmax in ICR mouse at 30 mg/kg, po measured up to 24 hrs by LC-MS/MS analysis. It is filed as ADME, organism-based. Set-up: route oral, dose 30 mg/kg, time <=24. Conditions: in vivo. The method in brief: as §3
Series [8] concerns MV4-11. The series is described as follows: Antitumor activity against human MV4-11 cells xenografted in iv dosed BALB/c nude mouse assessed as tumor growth inhibition administered once daily for 21 days and measured twice per week by vernier caliper method. The series is classed as functional, organism-based. As to conditions: dose 10-40 mg/kg, time 21.0 day. (In general: Xenograft models place foreign cells or tissue in a host animal.)

Series [9] in a line: Metabolic stability in monkey liver microsomes assessed as intrinsic clearance at 1 uM incubated up to 60 mins in presence of NADPH by LC-MS/MS analysis. It is filed as ADME, Macaca mulatta, Microsome. As to conditions: rhesus monkey, read-out: CLH. The gist of the method: as §4
In series [10] the target is Cyclin-C/Cyclin-dependent kinase 19 (Homo sapiens, UniProt Q9BWU1). The series can be described thus: Inhibition of CDK19/Cyclin C (unknown origin) preincubated for 20 mins followed by ATP addition and measured after 120 mins in presence of [33P-gamma] ATP by hotspot kinase assay. It is filed as protein-complex assay. The gist of the method: as §1
Sequence of Cyclin-C/Cyclin-dependent kinase 19 (Q9BWU1 whole entry): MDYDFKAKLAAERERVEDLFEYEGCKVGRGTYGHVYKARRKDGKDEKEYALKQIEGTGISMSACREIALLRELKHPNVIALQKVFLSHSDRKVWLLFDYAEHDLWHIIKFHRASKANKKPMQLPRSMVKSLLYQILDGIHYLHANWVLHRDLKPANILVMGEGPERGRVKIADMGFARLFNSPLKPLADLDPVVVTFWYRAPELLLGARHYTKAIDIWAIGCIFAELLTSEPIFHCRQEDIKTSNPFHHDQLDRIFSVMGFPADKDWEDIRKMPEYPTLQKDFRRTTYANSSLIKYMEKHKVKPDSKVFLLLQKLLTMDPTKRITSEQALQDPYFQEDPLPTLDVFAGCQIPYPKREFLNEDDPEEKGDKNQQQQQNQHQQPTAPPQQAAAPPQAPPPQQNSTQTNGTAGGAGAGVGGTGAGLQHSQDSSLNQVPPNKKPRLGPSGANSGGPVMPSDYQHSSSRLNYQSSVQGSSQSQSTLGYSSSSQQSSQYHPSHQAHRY
Sequence of Cyclin-C/Cyclin-dependent kinase 19 (P24863 whole entry, further chain): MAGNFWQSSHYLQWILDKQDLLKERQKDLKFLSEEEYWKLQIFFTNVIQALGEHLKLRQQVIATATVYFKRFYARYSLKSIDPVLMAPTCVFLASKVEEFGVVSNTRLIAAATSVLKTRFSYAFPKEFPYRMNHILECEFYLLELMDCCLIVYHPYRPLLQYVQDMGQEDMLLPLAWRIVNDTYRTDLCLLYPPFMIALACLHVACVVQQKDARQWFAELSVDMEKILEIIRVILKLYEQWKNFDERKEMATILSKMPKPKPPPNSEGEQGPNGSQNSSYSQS
The target of series [11] is CDK8/Cyclin C (Homo sapiens, UniProt P49336). The series is described as follows: Inhibition of CDK8/Cyclin C (unknown origin) preincubated for 20 mins followed by ATP addition and measured after 120 mins in presence of [33P-gamma] ATP by hotspot kinase assay. It is filed as protein-complex assay. The gist of the method:
as §1

Series [12] is described as follows: AUC (0 to t) in ICR mouse at 2 mg/kg, iv measured up to 24 hrs by LC-MS/MS analysis. It is filed as ADME, organism-based. Also on record: route intravenous, dose 2 mg/kg, time <=24. Conditions: in vivo.
Series [13] in a line: Metabolic stability in human liver microsomes assessed as intrinsic clearance at 1 uM incubated up to 60 mins in presence of NADPH by LC-MS/MS analysis. The series is classed as ADME, Microsome. Conditions: read-out: CLH. The gist of the method: as §4
Series [14] can be described thus: Initial plasma concentration in ICR mouse at 2 mg/kg, iv measured up to 24 hrs by LC-MS/MS analysis. It is filed as ADME, organism-based. The gist of the method: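 Male ICR mice (25.1–28.8 g, n=9), fasted 12 h, given a single i.v. dose of 2.0 mg/kg at 0.4 mg/mL in DMSO/PEG200/saline (1:1:3). Blood sampled at 0, 0.083, 0.25, 0.5, 1, 2, 4, 8, 24 h. Plasma ACN-precipitated and quantified by LC-MS/MS. Parameters derived from composite mean plasma concentration-time data.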

Series [15] can be described thus: Metabolic stability in dog liver microsomes assessed as intrinsic clearance at 1 uM incubated up to 60 mins in presence of NADPH by LC-MS/MS analysis. It is filed as ADME, Canis lupus familiaris, Microsome. Conditions: read-out: CLH. The method in brief:
as §4

In series [16] the target is CDK3/Cyclin E (Homo sapiens, UniProt Q00526). The series can be described thus: Inhibition of CDK3/Cyclin E (unknown origin) preincubated for 20 mins followed by ATP addition and measured after 120 mins in presence of [33P-gamma] ATP by hotspot kinase assay. The series is classed as protein-complex assay. The gist of the method:
as §1

The subject of series [17] is SW-620. The series is described as follows: Antiproliferative activity against human SW-620 cells assessed as inhibition of cell growth incubated for 72 hrs by Celltiter-Glo luminescent assay. The series is classed as functional, cell-based. As to conditions: SW-620, 72 h. The gist of the method: as §2
Series [18] is described as follows: AUC (0 to t) in ICR mouse at 30 mg/kg, po measured up to 24 hrs by LC-MS/MS analysis. It is filed as ADME, organism-based. Conditions: in vivo. Set-up: route oral, dose 30 mg/kg, time <=24. The method in brief: as §3
Series [19] can be described thus: Metabolic stability in human liver microsomes assessed as half life at 1 uM incubated up to 60 mins in presence of NADPH by LC-MS/MS analysis. It is filed as ADME, Microsome. The gist of the method:
as §4

Series [20] has as its system HCT-116. The series is described as follows: Antiproliferative activity against human HCT-116 cells assessed as inhibition of cell growth incubated for 72 hrs by Celltiter-Glo luminescent assay. As to conditions: HCT-116, 72 h. The series is classed as functional, cell-based. The gist of the method:
as §2

Series [21] has as its system BXPC-3. The series is described as follows: Antiproliferative activity against human BxPC3 cells assessed as inhibition of cell growth incubated for 72 hrs by Celltiter-Glo luminescent assay. The series is classed as functional, cell-based. As to conditions: BXPC-3, 72 h. The gist of the method: as §2
The test system of series [22] is PANC-1. The series can be described thus: Antiproliferative activity against human PANC-1 cells assessed as inhibition of cell growth incubated for 72 hrs by Celltiter-Glo luminescent assay. The series is classed as functional, cell-based. As to conditions: PANC-1, 72 h. The method in brief:
as §2

Sequence of CDK8/Cyclin C (P49336 whole entry): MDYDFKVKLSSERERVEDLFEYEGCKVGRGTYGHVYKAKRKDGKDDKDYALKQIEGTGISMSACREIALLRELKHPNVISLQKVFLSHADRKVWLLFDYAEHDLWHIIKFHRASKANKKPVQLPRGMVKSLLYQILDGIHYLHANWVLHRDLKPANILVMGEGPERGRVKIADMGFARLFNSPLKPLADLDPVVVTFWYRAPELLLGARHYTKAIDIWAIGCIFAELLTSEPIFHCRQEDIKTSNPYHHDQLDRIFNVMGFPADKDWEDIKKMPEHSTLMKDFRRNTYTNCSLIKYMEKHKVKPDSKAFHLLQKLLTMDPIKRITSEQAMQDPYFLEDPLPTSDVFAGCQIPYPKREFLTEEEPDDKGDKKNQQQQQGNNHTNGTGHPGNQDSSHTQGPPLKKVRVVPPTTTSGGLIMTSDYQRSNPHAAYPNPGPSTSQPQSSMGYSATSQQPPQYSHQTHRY
Sequence of CDK8/Cyclin C (P24863 whole entry, further chain): as the sequence (P24863 whole entry, further chain) above
Sequence of CDK6/cyclin D3 (P30281 whole entry): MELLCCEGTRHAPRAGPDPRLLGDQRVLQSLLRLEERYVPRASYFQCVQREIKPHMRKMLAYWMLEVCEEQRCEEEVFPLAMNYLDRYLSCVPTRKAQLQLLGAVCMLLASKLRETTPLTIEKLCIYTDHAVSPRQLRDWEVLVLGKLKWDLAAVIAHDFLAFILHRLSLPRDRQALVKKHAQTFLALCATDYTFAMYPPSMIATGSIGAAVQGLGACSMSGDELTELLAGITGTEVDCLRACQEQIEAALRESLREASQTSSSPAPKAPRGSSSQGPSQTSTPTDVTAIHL
Sequence of CDK6/cyclin D3 (Q00534 whole entry): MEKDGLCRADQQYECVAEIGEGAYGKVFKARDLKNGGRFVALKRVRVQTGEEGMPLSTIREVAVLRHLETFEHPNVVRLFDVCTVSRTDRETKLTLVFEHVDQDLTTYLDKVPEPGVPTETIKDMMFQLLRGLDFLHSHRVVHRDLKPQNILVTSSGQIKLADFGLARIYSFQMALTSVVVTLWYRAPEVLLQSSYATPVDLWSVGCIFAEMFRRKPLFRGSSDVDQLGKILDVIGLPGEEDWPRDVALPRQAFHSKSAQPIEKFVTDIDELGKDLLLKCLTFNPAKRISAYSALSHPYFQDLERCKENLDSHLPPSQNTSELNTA
Sequence of CDK3/Cyclin E (P24864 whole entry): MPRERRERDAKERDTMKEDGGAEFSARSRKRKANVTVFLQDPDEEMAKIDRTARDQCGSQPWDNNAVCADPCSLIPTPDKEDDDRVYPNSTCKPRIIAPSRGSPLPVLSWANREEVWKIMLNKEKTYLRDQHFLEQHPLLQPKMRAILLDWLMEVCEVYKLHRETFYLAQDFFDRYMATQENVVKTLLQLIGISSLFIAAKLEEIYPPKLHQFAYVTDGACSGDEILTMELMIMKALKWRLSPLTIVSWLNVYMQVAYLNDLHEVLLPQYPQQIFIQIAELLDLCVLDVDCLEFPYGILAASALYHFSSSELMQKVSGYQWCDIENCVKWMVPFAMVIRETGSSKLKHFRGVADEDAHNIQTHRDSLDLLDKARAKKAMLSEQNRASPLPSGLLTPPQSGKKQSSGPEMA
Sequence of CDK3/Cyclin E (Q00526 whole entry): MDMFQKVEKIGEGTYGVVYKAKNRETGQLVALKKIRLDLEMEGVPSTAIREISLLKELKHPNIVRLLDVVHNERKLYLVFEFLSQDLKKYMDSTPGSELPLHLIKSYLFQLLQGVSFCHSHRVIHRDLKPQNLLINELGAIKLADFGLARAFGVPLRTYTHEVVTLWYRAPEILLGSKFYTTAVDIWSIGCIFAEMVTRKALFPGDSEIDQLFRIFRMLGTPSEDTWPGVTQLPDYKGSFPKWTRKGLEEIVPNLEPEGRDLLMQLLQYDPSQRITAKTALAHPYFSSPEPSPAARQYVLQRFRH

By IC50 is commonly meant the concentration at which inhibition is half-maximal. The term Tmax denotes the time from dosing to the highest level. The half-life is how long it takes for the measured level to halve. Usually Cmax stands for the highest concentration seen after dosing. The AUC(0-t) is the area under the concentration-time curve up to a stated or last time point. Turning to `COc1cc(F)ccc1-c1nc(Nc2ccc3c(N4CCOCC4)c(C(C)=O)c(=O)oc3c2)ncc1F`, the IC50 was 336 nM in series [1]; 90 nM in series [2]; 1010 nM in series [3]; 10100 nM in [4]; 15500 nM in series [10]; 6500 nM in series [11]. Further, the IC50 in series [16] stood at 1510 nM; in series [17], 430 nM; in series [20], 280 nM; in [21] it was 80 nM; in [22], 300 nM. In addition, the Tmax in series [5] was 15 min. Also, the results for the half-life at 1 µM in [6] and in series [19] were 2.01 min and 35.7 min, respectively. In series [7], this compound showed a Cmax of 665 ng/mL. For the same compound, in [8], the Activity result is “Dose-dependent effect”. In addition, the figures for the microsomal CLint at 1 µM in series [9], in series [13] and in series [15] were 57.3 µL/min/mg, 38.8 µL/min/mg and 98.7 µL/min/mg, respectively. In addition, the AUC(0-t) at 24 h in [12] is 560 ng·h/mL; in series [18], 1200 ng·h/mL. Moreover, the C0 at 24 h in series [14] was found to be 3060 ng/mL.
